Calls of active or inactive are those of the source.
Key:
Trypanosoma cruzi [1] = test: Antitrypanosomal activity against Trypanosoma cruzi Berenice-78 infected in mongrel dog assessed as reduction in parasite-induced intrafascicular collagen deposition in right atrium at 12 mg/kg, po BID after 180 days […]; type: functional, organism-based; design: dose 12 mg/kg; conditions: Cardiac atrium
[2] = Half life in mongrel dog; type: ADME, organism-based, Canis lupus familiaris; conditions: in vivo
[3] = Half life in po dosed human; type: ADME, organism-based; conditions: in vivo
[4] = Half life in mouse; type: ADME, organism-based; conditions: in vivo
Canis familiaris [5] = test: Immunostimulatory activity in mongrel dog infected with Trypanosoma cruzi Berenice-78 assessed as reduction in INFgamma production in right atrium at 12 mg/kg, po BID after 180 days by semiquantitative RT-PCR; type: functional, organism-based; design: dose 12 mg/kg; conditions: Canis lupus familiaris, Cardiac atrium
Outline: (§1)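 Dogs were euthanized 6 months after the end of treatment. RNA was extracted from the right atrium with acid guanidinium thiocyanate-phenol-chloroform. One microgram was DNase treated and reverse transcribed with oligo(dT) for 1 h at 42°C. IFN-γ or IL-10 cDNA was amplified with 1.5 mM MgCl2: 94°C 5 min, n cycles of 94/57/72°C, final extension 72°C 6 min. Expression was scored semiquantitatively against infected untreated and noninfected dogs.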

Canis familiaris [6] = test: Immunostimulatory activity in mongrel dog infected with Trypanosoma cruzi Berenice-78 assessed as reduction in IL10 production in right atrium at 7 mg/kg, po BID after 180 days by semiquantitative RT-PCR; type: functional, organism-based; design: dose 7 mg/kg; conditions: Canis lupus familiaris, Cardiac atrium; outline: as §1
[7] = Half life in human; type: ADME, organism-based; conditions: in vivo
Canis familiaris [8] = test: Toxicity in mongrel dog infected with Trypanosoma cruzi Berenice-78 assessed as weight loss at 12 mg/kg, po BID for 90 days started 12 to 22 days postinfection measured after 6 months; type: organism-based, Canis lupus familiaris; design: dose 12 mg/kg, route oral; conditions: in vivo, 4383 h
Outline: (§2)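 Body weight gain, in kg, was recorded for infected dogs 1 day and 6 months after the end of oral b.i.d. treatment. Treated animals were compared with infected untreated and noninfected control groups.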

Canis familiaris [9] = test: Toxicity in mongrel dog infected with Trypanosoma cruzi Berenice-78 assessed as weight loss at 7 mg/kg, po BID for 90 days started 12 to 22 days postinfection measured after 6 months; type: organism-based, Canis lupus familiaris; design: dose 7 mg/kg, route oral; conditions: in vivo, 4383 h; outline: as §2
Trypanosoma cruzi [10] = test: Antimicrobial activity against Trypanosoma cruzi Y infected in mongrel dog assessed as suppression of microbial proliferation at 12 mg/kg, po BID started 12 to 22 days postinfection measured after 1 day; type: functional, organism-based; design: dose 12 mg/kg
Outline: (§3)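 Mongrel dogs, 4 months old, dewormed and vaccinated, were inoculated with 2.0 × 10^3 bloodstream trypomastigotes/kg. Oral b.i.d. (q12h) dosing began 12 to 22 days postinfection, once parasitemia appeared. Dosing ran 90 days at 12 mg/kg and 60 days at 7 mg/kg, with 5 dogs per group. Parasitemia was read by fresh-blood examination of marginal ear vein blood from day 10 of infection until parasites were undetectable.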

Trypanosoma cruzi [11] = test: Antimicrobial activity against Trypanosoma cruzi Berenice-78 infected in mongrel dog assessed as suppression of microbial proliferation at 12 mg/kg, po BID started 12 to 22 days postinfection measured after 1 day; type: functional, organism-based; design: dose 12 mg/kg; outline: as §3
Trypanosoma cruzi [12] = test: Antimicrobial activity against Trypanosoma cruzi Y infected in mongrel dog assessed as suppression of microbial proliferation at 7 mg/kg, po BID started 12 to 22 days postinfection measured after 1 day; type: functional, organism-based; design: dose 7 mg/kg; outline: as §3
Trypanosoma cruzi [13] = test: Antimicrobial activity against Trypanosoma cruzi Y infected in mongrel dog assessed as survival of dog at 7 mg/kg, po BID started 12 to 22 days postinfection measured after 1 day; type: functional
Outline: (§4)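 Four-month-old mongrel dogs (five per group) received 2.0 × 10^3 Y or Berenice-78 bloodstream trypomastigotes/kg. Oral dosing began 12–22 days postinfection, when parasitemia was detected by fresh blood examination: 12 mg/kg q12h for 90 days, or 7 mg/kg q12h for 60 days. Ear-vein blood was checked from day 10. Mortality was expressed as the cumulative percentage of dead animals.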

Trypanosoma cruzi [14] = test: Antimicrobial activity against Trypanosoma cruzi Berenice-78 infected in mongrel dog assessed as survival of dog at 7 mg/kg, po BID started 12 to 22 days postinfection measured after 1 day; type: functional; outline: as §4
Trypanosoma cruzi [15] = test: Antimicrobial activity against Trypanosoma cruzi Y infected in mongrel dog assessed as parasite level in blood of dog at 12 mg/kg, po BID started 12 to 22 days postinfection measured after 30 days by PCR analysis; type: functional
Outline: (§5)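 Blood PCR for T. cruzi on treated dogs (n = 5 per group) at 1 and 6 months posttreatment. Each reaction took 2 μl blood DNA template in Tris-HCl pH 9.0, 75 mM KCl, 3.5 mM MgCl2 and 0.2 mM dNTPs. Cycling was 95°C 5 min, then 2 cycles annealing at 30°C, 33 cycles at 40°C, and 72°C 5 min. Products were run on 6% polyacrylamide and silver stained. Reported as rate of positive animals.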

Trypanosoma cruzi [16] = test: Antimicrobial activity against Trypanosoma cruzi Berenice-78 infected in mongrel dog assessed as parasite level in blood of dog at 12 mg/kg, po BID started 12 to 22 days postinfection measured after 30 days by PCR analysis; type: functional
Outline: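 Mongrel dogs (4 months old, five per group) were inoculated with 2.0 × 10^3 Berenice-78 bloodstream trypomastigotes/kg and dosed orally at 12 mg/kg q12h for 90 days, beginning 12–22 days postinfection once parasitemia appeared. Blood was sampled 1 month after treatment. PCR used 2 μl blood DNA, 35 cycles with annealing at 30°C then 40°C, and polyacrylamide gel with silver staining.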

Trypanosoma cruzi [17] = test: Antimicrobial activity against Trypanosoma cruzi Y infected in mongrel dog assessed as parasite level in blood of dog at 12 mg/kg, po BID started 12 to 22 days postinfection measured after 6 months by PCR analysis; type: functional; outline: as §5
Trypanosoma cruzi [18] = test: Antimicrobial activity against Trypanosoma cruzi Y infected in mongrel dog assessed as parasite level in blood of dog at 7 mg/kg, po BID started 12 to 22 days postinfection measured after 30 days by PCR analysis; type: functional; outline: as §5
Canis familiaris [19] = test: Immunostimulatory activity in mongrel dog infected with Trypanosoma cruzi Y assessed as production of antibody IgG at 12 mg/kg, po BID for 90 days measured up to 30 days by ELISA; type: functional, organism-based; design: dose 12 mg/kg; conditions: Canis lupus familiaris
Outline: (§6)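 Serum was taken before inoculation and then monthly until 6 months posttreatment, and stored at −80°C. ELISA plates were coated with alkaline extract of Y-strain parasites grown to exponential phase in LIT medium. Bound total IgG or IgG2 was detected with peroxidase-labeled anti-dog conjugates and read at 490 nm. Cutoff was the mean absorbance of 10 uninfected dogs plus 2 SD.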

Canis familiaris [20] = test: Immunostimulatory activity in mongrel dog infected with Trypanosoma cruzi Y assessed as production of antibody IgG at 7 mg/kg, po BID for 90 days measured up to 30 days by ELISA; type: functional, organism-based; design: dose 7 mg/kg; conditions: Canis lupus familiaris; outline: as §6
Canis familiaris [21] = test: Immunostimulatory activity in mongrel dog infected with Trypanosoma cruzi Y assessed as production of antibody IgG2 at 7 mg/kg, po BID for 90 days measured up to 30 days by ELISA; type: functional, organism-based; design: dose 7 mg/kg; conditions: Canis lupus familiaris; outline: as §6
Canis familiaris [22] = test: Immunostimulatory activity in mongrel dog infected with Trypanosoma cruzi Berenice-78 assessed as production of antibody IgG2 at 12 mg/kg, po BID for 90 days measured up to 30 days by ELISA; type: functional, organism-based; design: dose 12 mg/kg; conditions: Canis lupus familiaris; outline: as §6
Canis familiaris [23] = test: Immunostimulatory activity in mongrel dog infected with Trypanosoma cruzi Berenice-78 assessed as production of antibody IgG at 7 mg/kg, po BID for 90 days measured up to 30 days by ELISA; type: functional, organism-based; design: dose 7 mg/kg; conditions: Canis lupus familiaris; outline: as §6
Canis familiaris [24] = test: Immunostimulatory activity in mongrel dog infected with Trypanosoma cruzi Berenice-78 assessed as production of antibody IgG2 at 7 mg/kg, po BID for 90 days measured up to 30 days by ELISA; type: functional, organism-based; design: dose 7 mg/kg; conditions: Canis lupus familiaris; outline: as §6

C[C@@H](c1nc(-c2ccc(C#N)cc2)cs1)[C@](O)(Cn1cncn1)c1ccc(F)cc1F [RAVUCONAZOLE]
Activity (Trypanosoma cruzi [1]): Active | half-life [2]: 8.8 h | half-life [3]: ≥ 120 h | half-life [4]: 4.5 h | Activity (Canis familiaris [5]): Active | Activity (Canis familiaris [6]): Active | half-life [7]: 96 h | Activity (Canis familiaris [8]): Non-toxic | Activity (Canis familiaris [9]): Non-toxic | Activity (Trypanosoma cruzi [10]): Non-toxic | Activity (Trypanosoma cruzi [11]): Non-toxic | Activity (Trypanosoma cruzi [12]): Non-toxic | Activity (Trypanosoma cruzi [13]): 100% | Activity (Trypanosoma cruzi [14]): 100% | Activity (Trypanosoma cruzi [15]): 80% | Activity (Trypanosoma cruzi [16]): 100% | Activity (Trypanosoma cruzi [17]): 60% | Activity (Trypanosoma cruzi [18]): 40% | Activity (Canis familiaris [19]): Active | Activity (Canis familiaris [20]): Active | Activity (Canis familiaris [21]): Active | Activity (Canis familiaris [22]): Active | Activity (Canis familiaris [23]): Active | Activity (Canis familiaris [24]): Active
